Measurements pooled from the literature.
Target: BDNF/NT-3 growth factors receptor (NTRK2, Homo sapiens, UniProt Q16620)

Cc1nn(C)cc1-c1nc2c(N3CCN(Cc4ccc(Cl)cc4)CC3)c(Cl)cnc2[nH]1 — remaining binding (binding, competition with immobilised ligand; 1 µM): 44%
C#Cc1n[nH]c2c(-c3cn(C(C)c4ccccn4)c(=O)[nH]c3=O)cc(F)cc12 (centres unmarked) — inhibition (enzyme activity, inhibitor; 1 µM): 2.8%
Cn1cc(-c2cc(F)cc(N3CCn4c(cc5c4CCCC5)C3=O)c2CO)cc(Nc2ccc(N3CCN(C4COC4)CC3)cn2)c1=O — inhibition (enzyme activity, inhibitor; 0.1 µM): 11%
COc1cc(Nc2ncc(F)c(Nc3ccc4c(n3)NC(=O)C(C)(C)O4)n2)cc(OC)c1OC — inhibition (binding, competition with immobilised ligand; 10 µM): 95%
N#CC1(c2ccccn2)CCN(Cc2cc(C(=O)O)c(=O)n3ccccc23)CC1 — remaining binding (cell-free assay, competition with immobilised ligand; 1 µM): 84%
C#Cc1n[nH]c2c(-c3cn([C@@H](C)c4ccccc4)c(=O)[nH]c3=O)cc(F)cc12 — inhibition (enzyme activity, inhibitor; 0.1 µM): 6.2%
Nc1ncc(-c2nc(N3CCOCC3)nc(N3CCOCC3)n2)c(C(F)F)n1 — remaining binding (cell-free assay, competition with immobilised ligand; 10 µM): 74%
O=c1[nH]c2ccccc2n1C1CCN(Cc2ccc(-c3[nH]c4cc5ncnc5cc4nc3-c3ccccc3)cc2)CC1 — remaining signal (cell-free assay; 0.5 µM): 99.4%
COc1ncccc1-c1cnn2ccc(N3CCN(C(=O)OC(C)C)CC3)nc12 — remaining binding (binding, competition with immobilised ligand; 1 µM): 40%
CC(C)(C)c1cc(C=C(C#N)C#N)cc(Br)c1O — remaining activity (enzyme activity, inhibitor; 0.5 µM): 90.9%
Cn1cncc1[C@](O)(COc1ccc(C#N)cc1-c1ccc(OC(F)(F)F)cc1)c1ccc(C#N)cc1 — remaining binding (cell-free assay, competition with immobilised ligand; 1 µM): 92%
